Key:
[1] = target: T1, B2 bradykinin receptor (Homo sapiens, UniProt P30411); test: Agonist activity at bradykinin B2 receptor (unknown origin)
T1 sequence (P30411 whole entry): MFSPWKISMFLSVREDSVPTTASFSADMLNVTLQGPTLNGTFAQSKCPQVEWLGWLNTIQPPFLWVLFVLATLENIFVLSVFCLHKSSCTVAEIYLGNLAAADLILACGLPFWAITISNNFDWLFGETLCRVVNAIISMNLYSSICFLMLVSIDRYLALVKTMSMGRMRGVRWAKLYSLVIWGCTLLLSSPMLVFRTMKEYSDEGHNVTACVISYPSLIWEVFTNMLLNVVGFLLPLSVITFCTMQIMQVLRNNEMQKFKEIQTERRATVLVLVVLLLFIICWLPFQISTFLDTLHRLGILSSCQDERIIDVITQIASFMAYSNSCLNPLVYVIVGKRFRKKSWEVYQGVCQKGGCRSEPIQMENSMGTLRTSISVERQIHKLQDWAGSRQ

[2] = system: MDA-MB-231; test: Antiproliferative activity against human MDA-MB-231 cells assessed as cell viability after 24 hrs; type: functional, cell-based; conditions: MDA-MB-231, 24 h
[3] = system: MCF7; test: Antiproliferative activity against human MCF7 cells assessed as cell viability after 24 hrs; type: functional, cell-based; conditions: MCF7, 24 h
Summary of the method: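 MCF-7 cells (ATCC) kept in DMEM with 10% FBS, 1.0 mM pyruvate, 2 mM L-glutamine and penicillin at 37 °C, 5% CO2. Cells grown to 60–70% confluence, then given fresh medium and compound (DMSO stock diluted in medium) at 0–200 μM for 24 h with serum. Surviving cells counted manually. IC50 from a non-linear fit of % living cells vs log concentration. Triplicate, mean ± SD.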

COc1nc2c(OCc3c(Cl)ccc(N(C)C(=O)CNC(=O)/C=C/c4ccc(NC(C)=O)nc4)c3Cl)cccc2n1Cc1ccccn1
IC50 [1]: 0.00068 µM

CNC(=O)c1ccc(/C=C/C(=O)O)cc1
IC50 [2]: 86 µM | IC50 [3]: 2.12 µM

Cc1cc(OCc2ccccn2)c2cccc(O)c2n1
IC50 [2]: 450 µM | IC50 [3]: 0.16 µM

CC1=C(/C=C/C(C)=C/C=C/C(C)=C/C(=O)NCC(=O)N(C)c2ccc(Cl)c(COc3cccc4c(OCc5ccccn5)cc(C)nc34)c2Cl)C(C)(C)CCC1
IC50 [2]: 193 µM | IC50 [3]: 65 µM

COc1cc(/C=C/C(=O)NCC(=O)N(C)c2ccc(Cl)c(COc3cccc4c(OCc5ccccn5)cc(C)nc34)c2Cl)ccc1O
IC50 [2]: 5.9 µM | IC50 [3]: 0.33 µM

CN(C(=O)CN1C(=O)c2ccccc2C1=O)c1ccc(Cl)c(CO)c1Cl
IC50 [2]: 0.78 µM | IC50 [3]: 53 µM

Cc1cc(OCc2ccccn2)c2cccc(N)c2n1
IC50 [2]: 22 µM | IC50 [3]: 0.86 µM

CNC(=O)c1ccc(/C=C/C(=O)NCc2cn(-c3ccc(Cl)c(CNc4cccc5c(OCc6ccccn6)cc(C)nc45)c3Cl)nn2)cc1
IC50 [2]: 0.43 µM | IC50 [3]: 0.73 µM

CC1=C(/C=C/C(C)=C/C=C/C(C)=C/C(=O)NCC(=O)N(C)c2ccc(Cl)c(CNc3cccc4c(OCc5ccccn5)cc(C)nc34)c2Cl)C(C)(C)CCC1
IC50 [2]: 0.005 µM | IC50 [3]: 64 µM

O=C1c2ccccc2C(=O)N1Cc1cn(-c2ccc(Cl)c(CO)c2Cl)nn1
IC50 [2]: 520 µM | IC50 [3]: 0.07 µM

Cc1cc(OCc2ccccn2)c2cccc(OCc3cccc(Oc4ccccc4)c3)c2n1
IC50 [2]: 6.97 µM | IC50 [3]: 407 µM

CNC(=O)c1ccc(/C=C/C(=O)NCC(=O)N(C)c2ccc(Cl)c(CNc3cccc4c(OCc5ccccn5)cc(C)nc34)c2Cl)cc1
IC50 [2]: 5.94e-05 µM | IC50 [3]: 1.21 µM

CNC(=O)c1ccc(/C=C/C(=O)NCc2cn(-c3ccc(Cl)c(COc4cccc5c(OCc6ccccn6)cc(C)nc45)c3Cl)nn2)cc1
IC50 [2]: 200 µM | IC50 [3]: 91 µM

CNC(=O)c1ccc(/C=C/C(=O)NCC(=O)N(C)c2ccc(Cl)c(CO)c2Cl)cc1
IC50 [2]: 650 µM | IC50 [3]: 0.93 µM

CNC(=O)c1ccc(/C=C/C(=O)NCC(=O)N(C)c2ccc(Cl)c(COc3cccc4c(OCc5ccccn5)cc(C)nc34)c2Cl)cc1
IC50 [2]: 0.08 µM | IC50 [3]: 2.14 µM

Cc1nc(NC(=O)N2CCC[C@H]2C(N)=O)sc1-c1ccnc(C(C)(C)C(F)(F)F)c1 [ALPELISIB]
IC50 [2]: 62.9 µM

CC(C)C[C@H](NC(=O)[C@H](Cc1ccccc1)NC(=O)c1cnccn1)B(O)O [BORTEZOMIB]
IC50 [2]: 0.003 µM

O=P1(N(CCCl)CCCl)NCCCO1 (stereo unspecified) [CYCLOPHOSPHAMIDE ANHYDROUS]
IC50 [2]: 196 µM

CC(=O)O[C@@]12CO[C@@H]1C[C@H](O)[C@@]1(C)C(=O)[C@H](O)C3=C(C)[C@@H](OC(=O)[C@H](O)[C@@H](NC(=O)OC(C)(C)C)c4ccccc4)C[C@@](O)([C@@H](OC(=O)c4ccccc4)[C@H]21)C3(C)C [DOCETAXEL ANHYDROUS]
IC50 [2]: 0.01 µM

COc1cccc2c1C(=O)c1c(O)c3c(c(O)c1C2=O)C[C@@](O)(C(=O)CO)C[C@@H]3O[C@H]1C[C@H](N)[C@H](O)[C@H](C)O1 [DOXORUBICIN]
IC50 [2]: 0.1 µM

COc1cccc2c1C(=O)c1c(O)c3c(c(O)c1C2=O)C[C@@](O)(C(=O)CO)C[C@@H]3O[C@H]1C[C@H](N)[C@@H](O)[C@H](C)O1 [EPIRUBICIN]
IC50 [2]: 0.15 µM

COc1cc(/C=C/C(=O)O)ccc1O [FERULATE]
IC50 [2]: 15 µM | IC50 [3]: 0.36 µM

O=c1[nH]cc(F)c(=O)[nH]1 [FLUOROURACIL]
IC50 [2]: 66.6 µM

CC(=O)Nc1ccc(/C=C/C(=O)NCC(=O)N(C)c2ccc(Cl)c(COc3cccc4ccc(C)nc34)c2Cl)cn1 [FR-173657]
IC50 [2]: 20 µM

C[C@]12CC[C@@H]3c4ccc(O)cc4C[C@@H](CCCCCCCCC[S+]([O-])CCCC(F)(F)C(F)(F)F)[C@H]3[C@@H]1CC[C@@H]2O (stereo partly specified) [FULVESTRANT]
IC50 [2]: 196 µM

Nc1ccn([C@@H]2O[C@H](CO)[C@@H](O)C2(F)F)c(=O)n1 [GEMCITABINE]
IC50 [2]: 2.1 µM

CS(=O)(=O)CCNCc1ccc(-c2ccc3ncnc(Nc4ccc(OCc5cccc(F)c5)c(Cl)c4)c3c2)o1 [LAPATINIB]
IC50 [2]: 10.6 µM

O=C(c1cc(Cc2n[nH]c(=O)c3ccccc23)ccc1F)N1CCN(C(=O)C2CC2)CC1 [OLAPARIB]
IC50 [2]: 62.5 µM

CC(=O)O[C@H]1C(=O)[C@@]2(C)[C@H]([C@H](OC(=O)c3ccccc3)[C@]3(O)C[C@H](OC(=O)[C@H](O)[C@@H](NC(=O)c4ccccc4)c4ccccc4)C(C)=C1C3(C)C)[C@]1(OC(C)=O)CO[C@@H]1C[C@@H]2O [PACLITAXEL]
IC50 [2]: 0.9 µM

CC(=O)c1c(C)c2cnc(Nc3ccc(N4CCNCC4)cn3)nc2n(C2CCCC2)c1=O [PALBOCICLIB]
IC50 [2]: 14.6 µM

CN(C)C(=O)c1cc2cnc(Nc3ccc(N4CCNCC4)cn3)nc2n1C1CCCC1 [RIBOCICLIB]
IC50 [2]: 27.3 µM

CO[C@H]1C[C@@H]2CC[C@@H](C)[C@@](O)(O2)C(=O)C(=O)N2CCCC[C@H]2C(=O)O[C@H]([C@H](C)C[C@@H]2CC[C@@H](O)[C@H](OC)C2)CC(=O)[C@H](C)/C=C(\C)[C@@H](O)[C@@H](OC)C(=O)[C@H](C)C[C@H](C)/C=C/C=C/C=C/1C [SIROLIMUS]
IC50 [2]: 0.9 µM

CC/C(=C(\c1ccccc1)c1ccc(OCCN(C)C)cc1)c1ccccc1 [TAMOXIFEN]
IC50 [2]: 69.7 µM

CC1=C(/C=C/C(C)=C/C=C/C(C)=C/C(=O)O)C(C)(C)CCC1 [TRETINOIN]
IC50 [2]: 16 µM | IC50 [3]: 6.14 µM

CC[C@]1(O)C[C@@H]2CN(CCc3c([nH]c4ccccc34)[C@@](C(=O)OC)(c3cc4c(cc3OC)N(C)[C@H]3[C@@](O)(C(=O)OC)[C@H](OC(C)=O)[C@]5(CC)C=CCN6CC[C@]43[C@@H]65)C2)C1 [VINBLASTINE]
IC50 [2]: 0.024 µM

Source: ChEMBL document CHEMBL4732084, “Potent antiproliferative activity of bradykinin B2 receptor selective agonist FR-190997 and analogue structures thereof: A paradox resolved?” (Eur J Med Chem, 2021)
